The test system of assay [1] is HT-29. The experiment in a line: Cytotoxicity against human HT-29 cells 0.5 to 50 ug/ml. Type of assay: functional, cell-based. An outline of the steps: (§1)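 Cells tested at three concentrations (50, 5 and 0.5 μg/mL). HT-29 (human colon adenocarcinoma) obtained from ATCC. P-388 (mouse lymphocytic leukemia) line supplied by an outside laboratory. Assay otherwise run per a previously described procedure.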

Assay [2] has as its system P388. The experiment in a line: Cytotoxicity against mouse P388 cells at 0.5 to 50 ug/ml. Type of assay: functional, cell-based. An outline of the steps:
as §1

The test system of assay [3] is P388. The experiment in a line: Cytotoxicity against mouse P388 cells. The following applies: read-out: ED50 (the source's name). The assay is classed as functional. An outline of the steps:
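P-388 mouse lymphocytic leukemia cells, supplied by an academic laboratory. Test compounds were run at three concentrations (50, 5 and 0.5 μg/mL), following a previously described cytotoxicity procedure.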

In brackets after ≈: the same amount, converted by molar mass.

As for `C=C(C)C(CC[C@@]1(C)CC[C@]2(C)O[C@H]2CC[C@](C)(O)[C@H]2C[C@@H]21)OO` (stereo not given in full), the Activity entry in assay [1] and in assay [2] was “Not toxic” throughout.

With `C=C1CC/C=C(\C)CC[C@](C)(C/C=C/C(C)(C)O)[C@H]2C[C@H]12`, the Activity result in assay [1] and in assay [2] was “Not toxic” throughout.

For `CC(C)(/C=C/C[C@@]1(C)CC[C@]2(C)O[C@H]2CC[C@](C)(O)[C@H]2C[C@@H]21)OO` [PACIFICIN C], the Activity result in assay [1] is “Not toxic”. For the same compound, the EC50 in assay [3] came out at 1.44 µg/mL (≈ 4.25 µM).

As to `C=C(C)C(CC[C@@]1(C)CC/C(C)=C/[C@H](OC(C)=O)C[C@](C)(O)[C@H]2C[C@@H]21)OO` (stereo not given in full) [PACIFICIN H], the Activity result in assay [1] is “Not toxic”. Further, the EC50 in assay [3] turned out to be 2.01 µg/mL (≈ 5.28 µM).

For `CC(=O)O[C@H]1/C=C(\C)CC[C@](C)(C/C=C/C(C)(C)OO)[C@H]2C[C@@H]2[C@@](C)(O)C1`, the Activity result in assay [1] and in assay [2] was “Not toxic” each time.

Consider `C/C1=C\CC[C@](C)(O)[C@H]2C[C@@H]2[C@@](C)(C/C=C/C(C)(C)O)CC1`, for which the Activity entry in assay [1] and in assay [2] was “Not toxic” in each case.

For the compound `CC(C)(O)/C=C/C[C@@]1(C)CC[C@]2(C)O[C@H]2CC[C@](C)(O)[C@H]2C[C@@H]21`, the Activity result in assay [1] and in assay [2] was “Not toxic” in each case.

As to `C=C1CC/C=C(\C)CC[C@](C)(CCC=C(C)C)[C@H]2C[C@H]12`, the Activity entry in assay [1] and in assay [2] was “Not toxic” each time.

`C=C(C)C(O)CC[C@@]1(C)CC[C@]2(C)O[C@H]2CC[C@](C)(O)[C@H]2C[C@@H]21` (stereo not given in full): the Activity result in assay [1] and in assay [2] was “Not toxic” each time.

Regarding `CC(C)=CCC[C@@]1(C)CC[C@]2(C)O[C@H]2CC[C@](C)(O)[C@H]2C[C@@H]21`, the Activity entry in assay [1] and in assay [2] was “Not toxic” each time.

The values are drawn from ChEMBL document CHEMBL1142565, “Prenylbicyclogermacrane diterpenoids from the formosan soft coral Nephthea pacifica” (2005).
